# Measured values as given in ChEMBL document CHEMBL1926530, “Novel pyrazolo[1,5-a]pyridines as p110α-selective PI3 kinase inhibitors: Exploring the benzenesulfonohydrazide SAR” (Bioorg Med Chem, 2012).
# Legend:
# [1] = biological target: Phosphatidylinositol 4,5-bisphosphate 3-kinase catalytic subunit beta isoform (Homo sapiens, UniProt P42338); experiment: Inhibition of recombinant PI3K p110beta using L-alpha-phosphatidylinositol as substrate and [gamma33P]ATP after 60 mins by thin layer chromatographic technique
# Summary of the method: (§1)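 In-house recombinant enzyme (0.1 µg) with L-α-phosphatidylinositol in 40 mM Tris-HCl pH 7.4, 200 mM NaCl, 1 mM EDTA; DMSO 1% final. Started with 5 mM MgCl₂, 100 µM ATP plus [γ-³³P]ATP; 1 h at room temperature, stopped with 1 M HCl. Lipids extracted, separated by TLC, phosphorimaged. Nine inhibitor concentrations; two experiments, IC50 averaged.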
# HCT-116 = experiment: Antitumor activity against human HCT116 cells xenografted in Rag1knockout mouse assessed as tumor growth delay at 40 mg/kg, ip QD measured on day 7 relative to untreated control; type: functional; details: route intraperitoneal
# Summary of the method: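 Male Rag1−/− mice (age-matched, SPF) inoculated s.c. with 5 × 10⁶ HCT-116 cells in PBS. Dosing started at ~150 mm³ tumours: q.d. i.p. in 7.5% DMSO, 42.5% PEG-400, 20% 2-hydroxypropyl-β-cyclodextrin, 30% water; controls received vehicle. Volume = (L × w²) × π/6, measured three times weekly; bodyweight daily. Treatment stopped if mean weight loss >15%; 1-way ANOVA with Holm–Sidak.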
# [2] = Inhibition of DNA-PK
# [3] = biological target: High affinity nerve growth factor receptor (Homo sapiens) (UniProt P04629); experiment: Inhibition of TrkA assessed as residual activity at 1 uM
# [4] = biological target: Misshapen-like kinase 1 (Homo sapiens) (UniProt Q8N4C8); experiment: Inhibition of MINK1 assessed as residual activity at 10 uM
# [5] = biological target: Ribosomal protein S6 kinase alpha-1 (Homo sapiens) (UniProt Q15418); experiment: Inhibition of RSK1 assessed as residual activity at 10 uM
# [6] = biological target: Dual specificity mitogen-activated protein kinase kinase 1 (Homo sapiens) (UniProt Q02750); experiment: Inhibition of MKK1 assessed as residual activity at 1 uM
# Chain of Dual specificity mitogen-activated protein kinase kinase 1 (Homo sapiens) (Q02750 whole entry): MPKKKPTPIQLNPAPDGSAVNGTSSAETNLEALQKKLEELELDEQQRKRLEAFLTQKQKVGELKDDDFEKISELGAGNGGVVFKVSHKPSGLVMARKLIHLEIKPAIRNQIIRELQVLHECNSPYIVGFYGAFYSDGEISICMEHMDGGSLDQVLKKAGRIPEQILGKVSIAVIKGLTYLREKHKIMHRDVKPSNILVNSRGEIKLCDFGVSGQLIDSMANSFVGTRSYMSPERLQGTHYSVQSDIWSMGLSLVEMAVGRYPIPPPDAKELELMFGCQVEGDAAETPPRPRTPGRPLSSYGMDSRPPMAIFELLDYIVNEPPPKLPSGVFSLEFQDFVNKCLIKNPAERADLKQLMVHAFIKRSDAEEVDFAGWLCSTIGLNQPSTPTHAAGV
# [7] = biological target: Mitogen-activated protein kinase 14 (Homo sapiens) (UniProt Q16539); experiment: Inhibition of p38alpha assessed as residual activity at 10 uM
# Chain of Mitogen-activated protein kinase 14 (Homo sapiens) (Q16539 whole entry): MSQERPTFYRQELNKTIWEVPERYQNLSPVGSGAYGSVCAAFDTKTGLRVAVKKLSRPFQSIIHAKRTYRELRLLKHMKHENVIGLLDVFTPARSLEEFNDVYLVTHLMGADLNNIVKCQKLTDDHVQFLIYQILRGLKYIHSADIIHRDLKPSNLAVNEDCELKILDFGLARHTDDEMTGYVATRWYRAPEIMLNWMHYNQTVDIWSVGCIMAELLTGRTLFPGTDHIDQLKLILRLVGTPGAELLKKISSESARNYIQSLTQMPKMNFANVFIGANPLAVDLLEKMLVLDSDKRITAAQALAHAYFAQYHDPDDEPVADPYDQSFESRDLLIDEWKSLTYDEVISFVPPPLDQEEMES
# [8] = biological target: Insulin receptor (Homo sapiens) (UniProt P06213); experiment: Inhibition of IR assessed as residual activity at 10 uM
# Chain of Insulin receptor (Homo sapiens) (P06213 28-758 limits assumed): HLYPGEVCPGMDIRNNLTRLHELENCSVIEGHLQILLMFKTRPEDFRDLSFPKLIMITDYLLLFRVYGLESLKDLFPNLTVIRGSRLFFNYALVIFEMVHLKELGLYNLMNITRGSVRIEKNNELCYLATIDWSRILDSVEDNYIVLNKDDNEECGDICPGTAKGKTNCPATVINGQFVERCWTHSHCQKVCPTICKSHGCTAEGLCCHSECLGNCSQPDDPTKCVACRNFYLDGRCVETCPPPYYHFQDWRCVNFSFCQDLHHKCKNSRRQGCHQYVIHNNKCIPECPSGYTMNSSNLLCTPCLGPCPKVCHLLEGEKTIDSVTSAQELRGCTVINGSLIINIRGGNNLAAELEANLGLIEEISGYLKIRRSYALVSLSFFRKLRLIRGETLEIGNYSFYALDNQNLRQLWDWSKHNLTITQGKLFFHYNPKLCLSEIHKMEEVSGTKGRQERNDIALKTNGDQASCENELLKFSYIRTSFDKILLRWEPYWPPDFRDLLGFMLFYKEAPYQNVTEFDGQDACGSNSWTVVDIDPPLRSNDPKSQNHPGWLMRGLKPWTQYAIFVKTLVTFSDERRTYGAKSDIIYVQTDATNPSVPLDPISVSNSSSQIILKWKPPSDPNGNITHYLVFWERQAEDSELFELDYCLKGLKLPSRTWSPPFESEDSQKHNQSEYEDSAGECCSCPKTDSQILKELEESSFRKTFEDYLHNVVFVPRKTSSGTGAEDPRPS
# Chain of Insulin receptor (Homo sapiens) (P06213 763-1382 limits assumed): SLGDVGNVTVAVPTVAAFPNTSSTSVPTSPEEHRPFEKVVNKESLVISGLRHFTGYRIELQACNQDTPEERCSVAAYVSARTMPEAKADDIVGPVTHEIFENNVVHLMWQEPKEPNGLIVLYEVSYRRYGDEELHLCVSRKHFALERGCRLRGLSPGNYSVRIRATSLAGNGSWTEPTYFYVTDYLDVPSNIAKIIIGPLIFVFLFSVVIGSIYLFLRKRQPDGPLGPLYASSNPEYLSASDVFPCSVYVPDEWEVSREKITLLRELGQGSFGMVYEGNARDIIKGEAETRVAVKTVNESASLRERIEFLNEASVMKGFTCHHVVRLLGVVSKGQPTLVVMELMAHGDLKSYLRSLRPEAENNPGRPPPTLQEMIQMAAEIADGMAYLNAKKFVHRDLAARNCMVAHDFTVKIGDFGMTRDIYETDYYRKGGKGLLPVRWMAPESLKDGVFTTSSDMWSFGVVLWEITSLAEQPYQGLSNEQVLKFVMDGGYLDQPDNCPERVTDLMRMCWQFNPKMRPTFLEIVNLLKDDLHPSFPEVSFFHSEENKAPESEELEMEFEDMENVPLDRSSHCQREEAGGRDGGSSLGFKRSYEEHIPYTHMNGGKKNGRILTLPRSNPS
# [9] = Inhibition of PKA assessed as residual activity at 1 uM
# [10] = biological target: Insulin receptor (Homo sapiens) (UniProt P06213); experiment: Inhibition of IR assessed as residual activity at 1 uM
# SK-OV-3 = experiment: Antitumor activity against human SKOV3 cells xenografted in nude NIH3 mouse assessed as tumor growth delay at 30 mg/kg, ip QD administered for 14 days relative to untreated control; type: functional; details: SK-OV-3, ip, 336 h, route intraperitoneal, read-out: GI
# Summary of the method: (§2)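 Female NIH III nude mice (age-matched, SPF) inoculated s.c. with 5 × 10⁶ SK-OV-3 cells in PBS. Dosing from ~150 mm³ tumours, 30 mg/kg i.p. q.d. for 14 days in 7.5% DMSO/42.5% PEG-400/20% 2-hydroxypropyl-β-cyclodextrin/30% water; vehicle controls. Volume (L × w²) × π/6 three times weekly; bodyweight daily; culled above 20% weight loss; 1-way ANOVA, Holm–Sidak.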
# [11] = biological target: Phosphatidylinositol 4,5-bisphosphate 3-kinase catalytic subunit alpha isoform (Homo sapiens, UniProt P42336, E545K); experiment: Inhibition of recombinant PI3K p110alpha E545K mutant using L-alpha-phosphatidylinositol as substrate and [gamma33P]ATP after 60 mins by thin layer chromatographic technique
# Chain of Phosphatidylinositol 4,5-bisphosphate 3-kinase catalytic subunit alpha isoform (Homo sapiens, UniProt P42336, E545K) (P42336 whole entry E545K, canonical isoform): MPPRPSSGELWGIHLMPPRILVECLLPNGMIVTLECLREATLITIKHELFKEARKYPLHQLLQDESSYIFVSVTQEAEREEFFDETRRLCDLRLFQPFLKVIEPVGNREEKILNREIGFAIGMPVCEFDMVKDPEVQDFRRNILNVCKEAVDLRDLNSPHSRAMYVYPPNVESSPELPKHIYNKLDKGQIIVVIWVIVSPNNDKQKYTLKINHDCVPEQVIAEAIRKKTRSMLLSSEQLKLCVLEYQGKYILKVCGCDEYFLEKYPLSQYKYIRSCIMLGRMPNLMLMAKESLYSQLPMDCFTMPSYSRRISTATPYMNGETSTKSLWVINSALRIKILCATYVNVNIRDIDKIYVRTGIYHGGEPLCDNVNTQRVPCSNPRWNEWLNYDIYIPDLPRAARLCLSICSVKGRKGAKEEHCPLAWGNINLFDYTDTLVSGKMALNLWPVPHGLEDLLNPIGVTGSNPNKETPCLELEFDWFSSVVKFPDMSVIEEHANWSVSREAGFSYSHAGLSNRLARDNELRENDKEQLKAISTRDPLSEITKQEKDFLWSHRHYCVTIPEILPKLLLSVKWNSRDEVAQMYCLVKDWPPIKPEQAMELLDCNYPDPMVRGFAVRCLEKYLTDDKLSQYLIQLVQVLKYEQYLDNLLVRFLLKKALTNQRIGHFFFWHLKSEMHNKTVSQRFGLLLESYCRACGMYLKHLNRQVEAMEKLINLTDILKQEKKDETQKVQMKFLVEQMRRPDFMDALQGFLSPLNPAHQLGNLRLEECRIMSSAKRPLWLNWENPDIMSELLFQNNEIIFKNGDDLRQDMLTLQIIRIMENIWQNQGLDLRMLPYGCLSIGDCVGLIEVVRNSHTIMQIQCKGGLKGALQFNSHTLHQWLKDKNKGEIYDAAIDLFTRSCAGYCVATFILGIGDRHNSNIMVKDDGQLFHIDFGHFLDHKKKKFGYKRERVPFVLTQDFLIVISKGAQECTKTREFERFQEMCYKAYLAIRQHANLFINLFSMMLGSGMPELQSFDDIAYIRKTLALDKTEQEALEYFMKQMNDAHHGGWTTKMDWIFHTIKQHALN
# [12] = biological target: Phosphatidylinositol 4,5-bisphosphate 3-kinase catalytic subunit gamma isoform (Homo sapiens, UniProt P48736); experiment: Inhibition of PI3K p110gamma
# Chain of Phosphatidylinositol 4,5-bisphosphate 3-kinase catalytic subunit gamma isoform (P48736 whole entry, canonical isoform): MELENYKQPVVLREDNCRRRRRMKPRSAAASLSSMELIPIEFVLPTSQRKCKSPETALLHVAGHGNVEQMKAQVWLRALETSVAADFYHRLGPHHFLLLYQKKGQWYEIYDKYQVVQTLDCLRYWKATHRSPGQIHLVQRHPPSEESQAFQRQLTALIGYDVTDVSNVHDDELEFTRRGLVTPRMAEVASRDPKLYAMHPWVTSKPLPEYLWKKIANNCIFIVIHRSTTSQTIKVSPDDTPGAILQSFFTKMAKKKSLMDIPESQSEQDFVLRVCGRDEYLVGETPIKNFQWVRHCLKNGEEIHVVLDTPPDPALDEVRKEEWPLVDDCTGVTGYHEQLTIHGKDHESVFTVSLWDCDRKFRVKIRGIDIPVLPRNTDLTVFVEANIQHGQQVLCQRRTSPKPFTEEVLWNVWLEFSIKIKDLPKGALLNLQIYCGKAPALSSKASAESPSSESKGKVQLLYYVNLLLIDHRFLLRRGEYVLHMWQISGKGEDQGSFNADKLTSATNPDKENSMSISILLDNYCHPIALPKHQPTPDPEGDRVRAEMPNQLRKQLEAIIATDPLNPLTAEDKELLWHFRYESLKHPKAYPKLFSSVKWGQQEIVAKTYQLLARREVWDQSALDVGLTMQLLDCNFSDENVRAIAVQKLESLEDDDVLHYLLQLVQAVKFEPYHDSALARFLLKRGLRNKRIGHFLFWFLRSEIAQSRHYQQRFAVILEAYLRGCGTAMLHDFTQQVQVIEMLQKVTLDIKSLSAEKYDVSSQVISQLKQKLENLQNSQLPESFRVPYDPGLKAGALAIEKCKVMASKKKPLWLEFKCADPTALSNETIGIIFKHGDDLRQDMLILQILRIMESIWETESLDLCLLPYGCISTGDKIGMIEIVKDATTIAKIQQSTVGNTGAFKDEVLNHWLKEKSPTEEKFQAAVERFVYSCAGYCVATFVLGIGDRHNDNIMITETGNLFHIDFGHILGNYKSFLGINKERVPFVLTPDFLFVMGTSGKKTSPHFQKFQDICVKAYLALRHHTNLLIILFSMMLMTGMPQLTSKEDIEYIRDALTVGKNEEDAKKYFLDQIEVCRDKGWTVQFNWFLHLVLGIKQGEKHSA
# [13] = biological target: Dual specificity mitogen-activated protein kinase kinase 1 (Homo sapiens) (UniProt Q02750); experiment: Inhibition of MKK1 assessed as residual activity at 10 uM
# [14] = AUC (0 to infinity) in CD1 mouse at 10 mg/kg, ip; type: ADME, organism-based; set-up: time infinity, dose 10 mg/kg, route intraperitoneal; details: plasma
# Summary of the method: (§3)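 Age-matched specific pathogen-free male CD-1 mice; single 10 mg/kg i.p. dose in 5% DMSO, 45% PEG-400, 20% 2-hydroxypropyl-β-cyclodextrin, 30% water. Blood sampled at multiple times post-dose; plasma taken after centrifugation (10 min, 6000 rpm, 20 °C). Plasma analysed by LC-MS/MS; parameters from non-compartmental analysis.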
# Mus musculus = experiment: Toxicity in NIH3 mouse xenografted with human SKOV3 cells assessed as body weight loss at 30 mg/kg, ip QD administered for 14 days; type: organism-based, SK-OV-3; set-up: dose 30 mg/kg, route intraperitoneal; details: in vivo, 336 h; summary of the method: as §2
# [15] = biological target: Phosphatidylinositol 4,5-bisphosphate 3-kinase catalytic subunit alpha isoform (Homo sapiens, UniProt P42336, H1047R); experiment: Inhibition of recombinant PI3K p110alpha H1047R mutant using L-alpha-phosphatidylinositol as substrate and [gamma33P]ATP after 60 mins by thin layer chromatographic technique
# Chain of Phosphatidylinositol 4,5-bisphosphate 3-kinase catalytic subunit alpha isoform (Homo sapiens, UniProt P42336, H1047R) (P42336 whole entry H1047R, canonical isoform): as the sequence (P42336 whole entry E545K, canonical isoform) above, with K545E, H1047R counted along it
# [16] = Terminal half life in CD1 mouse at 10 mg/kg, ip; type: ADME, organism-based; set-up: dose 10 mg/kg, route intraperitoneal; details: in vivo, read-out: beta t1/2 (converted); summary of the method: as §3
# [17] = biological target: Phosphatidylinositol 4,5-bisphosphate 3-kinase catalytic subunit alpha isoform (Homo sapiens, UniProt P42336); experiment: Inhibition of recombinant PI3K p110alpha using L-alpha-phosphatidylinositol as substrate and [gamma33P]ATP after 60 mins by thin layer chromatographic technique; summary of the method: as §1
# Chain of Phosphatidylinositol 4,5-bisphosphate 3-kinase catalytic subunit alpha isoform (Homo sapiens, UniProt P42336) (P42336 whole entry, canonical isoform): as the sequence (P42336 whole entry E545K, canonical isoform) above, with K545E counted along it
# [18] = biological target: Mitogen-activated protein kinase 14 (Homo sapiens) (UniProt Q16539); experiment: Inhibition of p38alpha assessed as residual activity at 1 uM
# [19] = Inhibition of PKA assessed as residual activity at 10 uM
# [20] = Cytotoxicity against human NZOV9 cells harboring PI3K p110alpha Y1021C mutant assessed as inhibition of [3H]thymidine incorporation measured after 5 days; type: functional, cell-based
# Summary of the method: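 Early-passage lines grown in α-MEM with insulin, transferrin, selenite and 5% FBS. Wells seeded with 1000 cells; inhibitor in dilution steps up to a maximum of 20. Five days under 5% O₂/5% CO₂/90% N₂, ³H-thymidine added for the last 6 h. Duplicates per dose; fit y = y₀ + ae^−bx; IC50 = 50% reduction in incorporation.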
# [21] = Aqueous solubility of the compound; type: physicochemical; details: water
# Summary of the method: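 Solid mixed with water to make 2 mM, sonicated 15 min, centrifuged 13000 rpm for 6 min. Clear supernatant diluted 2-fold with water, recentrifuged and injected on HPLC. Peak area compared with a DMSO standard solution of the compound, correcting for dilution and injection volume.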
compound,measurement,setting,value
Cc1ccc([N+](=O)[O-])cc1S(=O)(=O)N(CCO)/N=C/c1cnn2ccc(C#N)cc12,IC50,[1],51 nM
same,Activity,HCT-116,43.8%
same,IC50,[2],0.3 nM
same,Activity,[3],73%
same,Activity,[4],2%
same,Activity,[5],5%
same,Activity,[6],65%
same,Activity,[7],13%
same,Activity,[8],14%
same,Activity,[9],59%
same,Activity,[10],76%
same,inhibition in vivo at 30 mg/kg,SK-OV-3,49.9%
same,IC50,[11],0.8 nM
same,IC50,[12],11 nM
same,Activity,[13],5%
same,AUC(0-inf),[14],3.16 µM·h
same,Activity,Mus musculus,20%
same,IC50,[15],0.8 nM
same,half-life,[16],1.13 h
same,IC50,[17],1.3 nM
same,Activity,[18],59%
same,Activity,[19],8%
same,IC50,[20],140 nM
same,solubility,[21],1.2 µg/mL
